Experimental data published in ChEMBL document CHEMBL5058577, “EUbOPEN Chemogenomics Library 2 (Multiplex)” (2022).

Tested on: U2OS
Experiment: Multiplex assay against U2OS
Type: toxicity, cell-based
Details: human
How it was run: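 At seeding, live cells were stained with Hoechst33342, BioTracker Green Microtubule Cytoskeleton Dye, MitoTracker Red and Annexin V Alexa Fluor 680. After compound addition they were imaged on a CQ1 microscope at 37°C and 5% CO2, and CellPathfinder machine-learning gating sorted them into Hoechst high-intensity objects or normal cells, with normal cells further split into healthy, pyknosed or fragmented nuclei and pyknosed cells into mitotic or apoptotic. Tubulin, mitochondrial-mass and membrane-permeability phenotypes are given as per cents of cells with healthy nuclei.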

[1] = 12 h, 1 µM, compound concentration 1 uM, replicate 1
[2] = 12 h, 1 µM, compound concentration 1 uM, replicate 2
[3] = 12 h, 10 µM, compound concentration 10 uM, replicate 1
[4] = 12 h, 10 µM, compound concentration 10 uM, replicate 2
[5] = 24 h, 1 µM, compound concentration 1 uM, replicate 1
[6] = 24 h, 1 µM, compound concentration 1 uM, replicate 2
[7] = 24 h, 10 µM, compound concentration 10 uM, replicate 1
[8] = 24 h, 10 µM, compound concentration 10 uM, replicate 2
[9] = 48 h, 1 µM, compound concentration 1 uM, replicate 1
[10] = 48 h, 1 µM, compound concentration 1 uM, replicate 2
[11] = 48 h, 10 µM, compound concentration 10 uM, replicate 1
[12] = 48 h, 10 µM, compound concentration 10 uM, replicate 2

Cc1sc2c(c1C)C(c1ccc(Cl)cc1)=N[C@@H](CC(=O)NCCCCCCCCNC(=O)COc1cccc3c1C(=O)N(C1CCC(=O)NC1=O)C3=O)c1nnc(C)n1-2 (stereo partly specified)
Population Apoptotic (%) [1]: 93%
Population Fragmented Nuclei (%) [1]: 43%
Population Healthy Nuclei (%) [1]: 49%
Population Hoechst High Intensity Objects (%) [1]: 11%
Population Membrane Permeable-Phenotype (%) [1]: 9%
Population Mitochondria Different-Phenotype (%) [1]: 4%
Population Mitotic Cells (%) [1]: 6%
Population Normal (%) [1]: 88%
Population Pyknosed Nuclei (%) [1]: 6%
Population Tubulin-Different-Phenotype (%) [1]: 5%
Total Cell Count [1]: 269
Population Apoptotic (%) [2]: 87%
Population Fragmented Nuclei (%) [2]: 13%
Population Healthy Nuclei (%) [2]: 80%
Population Hoechst High Intensity Objects (%) [2]: 0%
Population Membrane Permeable-Phenotype (%) [2]: 5%
Population Mitochondria Different-Phenotype (%) [2]: 1%
Population Mitotic Cells (%) [2]: 12%
Population Normal (%) [2]: 99%
Population Pyknosed Nuclei (%) [2]: 5%
Population Tubulin-Different-Phenotype (%) [2]: 3%
Total Cell Count [2]: 136
Population Apoptotic (%) [3]: 86%
Population Fragmented Nuclei (%) [3]: 31%
Population Healthy Nuclei (%) [3]: 55%
Population Hoechst High Intensity Objects (%) [3]: 5%
Population Membrane Permeable-Phenotype (%) [3]: 2%
Population Mitochondria Different-Phenotype (%) [3]: 4%
Population Mitotic Cells (%) [3]: 13%
Population Normal (%) [3]: 94%
Population Pyknosed Nuclei (%) [3]: 13%
Population Tubulin-Different-Phenotype (%) [3]: 0%
Total Cell Count [3]: 233
Population Apoptotic (%) [4]: 100%
Population Fragmented Nuclei (%) [4]: 19%
Population Healthy Nuclei (%) [4]: 75%
Population Hoechst High Intensity Objects (%) [4]: 0%
Population Membrane Permeable-Phenotype (%) [4]: 17%
Population Mitochondria Different-Phenotype (%) [4]: 12%
Population Mitotic Cells (%) [4]: 0%
Population Normal (%) [4]: 99%
Population Pyknosed Nuclei (%) [4]: 4%
Population Tubulin-Different-Phenotype (%) [4]: 12%
Total Cell Count [4]: 117
Population Apoptotic (%) [5]: 100%
Population Fragmented Nuclei (%) [5]: 42%
Population Healthy Nuclei (%) [5]: 51%
Population Hoechst High Intensity Objects (%) [5]: 11%
Population Membrane Permeable-Phenotype (%) [5]: 8%
Population Mitochondria Different-Phenotype (%) [5]: 3%
Population Mitotic Cells (%) [5]: 0%
Population Normal (%) [5]: 88%
Population Pyknosed Nuclei (%) [5]: 6%
Population Tubulin-Different-Phenotype (%) [5]: 5%
Total Cell Count [5]: 297
Population Apoptotic (%) [6]: 92%
Population Fragmented Nuclei (%) [6]: 12%
Population Healthy Nuclei (%) [6]: 80%
Population Hoechst High Intensity Objects (%) [6]: 2%
Population Membrane Permeable-Phenotype (%) [6]: 5%
Population Mitochondria Different-Phenotype (%) [6]: 2%
Population Mitotic Cells (%) [6]: 7%
Population Normal (%) [6]: 97%
Population Pyknosed Nuclei (%) [6]: 7%
Population Tubulin-Different-Phenotype (%) [6]: 4%
Total Cell Count [6]: 174
Population Apoptotic (%) [7]: 100%
Population Fragmented Nuclei (%) [7]: 34%
Population Healthy Nuclei (%) [7]: 53%
Population Hoechst High Intensity Objects (%) [7]: 8%
Population Membrane Permeable-Phenotype (%) [7]: 4%
Population Mitochondria Different-Phenotype (%) [7]: 5%
Population Mitotic Cells (%) [7]: 0%
Population Normal (%) [7]: 91%
Population Pyknosed Nuclei (%) [7]: 12%
Population Tubulin-Different-Phenotype (%) [7]: 2%
Total Cell Count [7]: 245
Population Fragmented Nuclei (%) [8]: 27%
Population Healthy Nuclei (%) [8]: 65%
Population Hoechst High Intensity Objects (%) [8]: 0%
Population Membrane Permeable-Phenotype (%) [8]: 21%
Population Mitochondria Different-Phenotype (%) [8]: 9%
Population Normal (%) [8]: 99%
Population Pyknosed Nuclei (%) [8]: 7%
Population Tubulin-Different-Phenotype (%) [8]: 14%
Total Cell Count [8]: 130
Population Apoptotic (%) [9]: 91%
Population Fragmented Nuclei (%) [9]: 35%
Population Healthy Nuclei (%) [9]: 53%
Population Hoechst High Intensity Objects (%) [9]: 10%
Population Membrane Permeable-Phenotype (%) [9]: 6%
Population Mitochondria Different-Phenotype (%) [9]: 1%
Population Mitotic Cells (%) [9]: 8%
Population Normal (%) [9]: 89%
Population Pyknosed Nuclei (%) [9]: 10%
Population Tubulin-Different-Phenotype (%) [9]: 2%
Total Cell Count [9]: 353
Population Apoptotic (%) [10]: 90%
Population Fragmented Nuclei (%) [10]: 12%
Population Healthy Nuclei (%) [10]: 79%
Population Hoechst High Intensity Objects (%) [10]: 1%
Population Membrane Permeable-Phenotype (%) [10]: 4%
Population Mitotic Cells (%) [10]: 9%
Population Normal (%) [10]: 98%
Population Pyknosed Nuclei (%) [10]: 7%
Population Tubulin-Different-Phenotype (%) [10]: 1%
Total Cell Count [10]: 270
Population Apoptotic (%) [11]: 100%
Population Fragmented Nuclei (%) [11]: 36%
Population Healthy Nuclei (%) [11]: 51%
Population Hoechst High Intensity Objects (%) [11]: 7%
Population Membrane Permeable-Phenotype (%) [11]: 9%
Population Mitochondria Different-Phenotype (%) [11]: 4%
Population Mitotic Cells (%) [11]: 0%
Population Normal (%) [11]: 92%
Population Pyknosed Nuclei (%) [11]: 12%
Population Tubulin-Different-Phenotype (%) [11]: 4%
Total Cell Count [11]: 289
Population Fragmented Nuclei (%) [12]: 25%
Population Healthy Nuclei (%) [12]: 70%
Population Hoechst High Intensity Objects (%) [12]: 2%
Population Membrane Permeable-Phenotype (%) [12]: 10%
Population Normal (%) [12]: 97%
Population Pyknosed Nuclei (%) [12]: 4%
Population Tubulin-Different-Phenotype (%) [12]: 7%
Total Cell Count [12]: 179
